# Screening results deposited in PubChem BioAssay by Sanford-Burnham Center for Chemical Genomics.
# APJ antag: blocks the human apelin receptor APJ. P35414. CHO-K1 APJ beta-arrestin complementation, luminescence. inhibition, % at 20 µM. hit rate 0.32% among 330,000. AID 2521;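 active means inhibition above about 40% at 20 µM, limit read from the data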;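 further: cells challenged with 10 nM apelin-13 agonist together with compound; plate controls were apelin-13 plus DMSO wells for no effect and DMSO wells lacking apelin-13 for full effect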
# EBI2 block: antagonists of human EBI2 receptor. hit rate 0.81% among 360,000. EBI2 beta-arrestin recruitment, luminescence, 7a,25-OHC stimulated. P32249. inhibition, % at 5 µM; in the data active means inhibition above about 38%;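 further: enzyme fragment complementation signal reports receptor beta-arrestin coupling in cells; 0% = agonist plus DMSO wells and 100% = wells without agonist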
# CXCR6 block: CXCR6 (human) receptor inhibition | hit rate 0.36% among 360,000 | CHO-K1 PathHunter CXCR6 beta-arrestin, luminescence | inhibition, % at 20 µM; in the data active means inhibition above about 34%, passing the limit was not always enough;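 further: antagonist mode with CXCL16 agonist at 10 nM final; 0% = 10 nM CXCL16 with DMSO and 100% = unstimulated wells without agonist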
# Target sequence (O00574 whole entry, looked up): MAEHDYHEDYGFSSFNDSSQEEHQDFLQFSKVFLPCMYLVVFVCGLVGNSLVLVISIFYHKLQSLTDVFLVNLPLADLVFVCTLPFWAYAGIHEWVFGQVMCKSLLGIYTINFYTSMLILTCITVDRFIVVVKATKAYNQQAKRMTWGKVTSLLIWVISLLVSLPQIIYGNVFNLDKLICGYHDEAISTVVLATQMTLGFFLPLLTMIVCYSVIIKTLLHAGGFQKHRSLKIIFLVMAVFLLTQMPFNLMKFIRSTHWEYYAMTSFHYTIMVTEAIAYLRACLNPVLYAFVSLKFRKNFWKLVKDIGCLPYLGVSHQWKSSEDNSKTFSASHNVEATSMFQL
# CCR6 antag: antagonists of human CCR6 receptor. hit rate 0.49% among 340,000. CHO-K1 CCR6 PathHunter beta-arrestin, luminescence, CCL20-stimulated. AID 493098. inhibition, % at 20 µM. P51684;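 active means compounds whose inhibition of the agonist-driven luminescence signal at 20 µM reaches about 50%, limit read from the data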;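 further: cells stimulated with CCL20 at 14 nM final; plate controls were DMSO with CCL20 for no effect and DMSO without agonist for full effect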
# APJ ag: agonists of human APJ apelin receptor; P35414; hit rate 0.11% among 330,000; activation, % at 20 µM; CHO-K1 APJ PathHunter beta-arrestin, luminescence; 0% DMSO wells, 100% apelin;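 active means activation more than six SD over the plate average, tested at 20 µM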;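 further: 0% = DMSO alone and 100% = apelin-13 at 10 nM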
#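 Material: CHO-K1 APJ beta-arrestin complementation cell line; Input: cell density 1000 per well; Incubation: compound stimulation 90 min at 25 °C, detection 60 min; Signal: luminescence from split beta-galactosidase complementation, Galacton Star/Emerald II substrate; Controls: DMSO-only wells as negative, 10 nM Apelin-13 as positive control.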
# EBI2 conf: EBI2 (human) antagonism, single concentration confirmation | shares compounds with EBI2 block | EBI2 beta-arrestin luminescence, 7a,25-OHC antagonism | inhibition, % at 5 µM | hit rate 29% among 2,400;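 active means inhibition of at least 50%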
# EBI2 ag: counter-screen for EBI2 antagonists: EBI2 agonist activity; shares compounds with EBI2 block; EBI2-expressing cells, agonist mode, luminescence, 60 min; 0% vehicle, 100% 7α,25-dihydroxycholesterol control; activation, % at 5 µM; 2,400 tested, under 10 active; AID 652000;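 active means activation of at least 50%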
# bGal cs: beta-galactosidase inhibition counter-screen; shares compounds with EBI2 block; purified beta-galactosidase, luminescent Galacton Star, 15 min; inhibition, % at 5 µM; hit rate 1% among 2,400; AID 652176;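 active means replicate-average signal at least 3 plate SD below neutral wells, shown as high inhibition, flagging enzyme-inhibiting false positives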;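 further: 0% = DMSO wells with enzyme and 100% = wells lacking enzyme; higher means stronger loss of beta-gal luminescence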
# Numbers without * were called inactive; · = no result given. A selection: hits, their analogues and other compounds. The true share with any hit is near 1.5%.
SMILES,APJ antag,EBI2 block,CXCR6 block,CCR6 antag,APJ ag,EBI2 conf,EBI2 ag,bGal cs
C[C@@H]1CN([C@@H](C)CO)C(=O)CCCn2nncc2CO[C@@H]1CN(C)C(=O)C1CCCCC1,·,-2,3,·,·,·,·,·
CCOc1ccc(C(=O)/C=C/c2ccc(SC)cc2)cc1,-4,61*,-1,11,-3,50*,0,7
CCCS(=O)(=O)NC(=O)C1(C)CCCN(C(=O)CSc2ccccc2)C1 (configuration not stated),·,-3,13,·,·,·,·,·
COC(=O)[C@@]12C[C@@H](CC(=O)NCCc3ccccc3OC)C(=O)N(Cc3ccccc3)C1=CCC(C)(C)C2,·,15,·,·,·,·,·,·
CC1=CC(C)(C)Nc2ccc(OC(=O)c3cccnc3)cc21,39,-16,21,29,-8,·,·,·
N#Cc1cnc(Oc2ccc(Cl)cc2)nc1N,-18,47*,1,1,-1,0,-1,-14
Cc1ccc(Nc2nnc(SC(C)C(=O)NCC3CCCO3)s2)cc1C (configuration not stated),17,46*,-6,0,-10,24,-1,-15
Cc1c(-n2c(O)c(C3=c4ccccc4=NC3=O)sc2=O)c(=O)n(-c2ccccc2)n1C,-37,-7,-5,-1,-2,·,·,·
C[C@H](O)C#Cc1ccc2c(c1)O[C@@H](CN(C)Cc1ccc(-c3ccccc3)cc1)[C@H](C)CN([C@@H](C)CO)S2(=O)=O,·,27,2,·,·,·,·,·
O=C(CCc1ccccc1)N1CCN(C(=O)CCc2ccccc2)CC1,·,55*,0,9,·,25,-1,-8
CC(CC(=O)N1CCN(S(=O)(=O)c2ccc([N+](=O)[O-])cc2)CC1)c1ccccc1 (configuration not stated),-86,-7,-16,5,1,·,·,·
C=CCn1c(SCC(=O)NNC(=O)Nc2ccc(C)cc2)nnc1-c1ccccc1,13,48*,-2,-11,2,8,-1,-10
COc1cc2nc(CN3CCN(S(=O)(=O)c4cc(C)ccc4C)CC3)[nH]c(=O)c2cc1OC,10,60*,3,14,-3,37,2,1
O=S1(=O)c2ccccc2N=NN1Cc1ccc(Cl)c(Cl)c1,-13,·,·,·,6,·,·,·
COc1ccc(OCC(O)CN2CCN(c3ccc(Cl)cc3)CC2)cc1 (configuration not stated),-9,47*,-4,-6,-4,34,-1,-7
O=C1O[C@@H](c2ccccc2)C[C@@H](O)C(=O)CCCc2ccccc21,·,-4,-1,·,·,·,·,·
COc1ccc([C@H]2CC(=O)C=C(C#CC(C)(C)C)C2)cc1,-12,66*,-18,14,1,67*,0,-11
O=C(Cn1nc(C(=O)O)c2ccccc2c1=O)c1c[nH]c2ccccc12,-21,77*,4,9,2,69*,1,5
COc1ccc(C(=O)N(Cc2ccco2)Cc2cccs2)c(O)c1,19,-2,4,11,-9,·,·,·
CCCCN1C(=O)C(CC(=O)NCc2cccc3ccccc23)CC(C(=O)N2CCCCCC2)=C1C (configuration not stated),·,6,7,·,·,·,·,·
CCc1nc2ccc(C(=O)NCCOc3ccc(OC)cc3)cn2c1N(C)CCCc1ccccc1,·,58*,16,·,·,43,-1,-8
COc1ccc(NC(=S)N2CCC(c3ccc(C)cc3)C2)cc1 (configuration not stated),11,46*,2,12,-4,33,1,4
O=C(N/N=C/c1cccc([N+](=O)[O-])c1)c1cccc2cc[nH]c12,-1,-2,-11,-7,0,·,·,·
Cc1ccc(S(=O)(=O)N2CCCN(C(=O)c3ccc(-n4nccc4C)cc3)CC2)cc1,12,47*,2,0,1,18,4,0
